SR-BI uptake up: activators of SR-BI mediated DiI-HDL uptake, primary screen, ldlA[mSR-BI] CHO cells, DiI fluorescence | 3 h; 100 = double the neutral-control signal | activation, % at 12.5 µM | actives 0.096% (n = 320,000) | AID 504775, 2011;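 active means mean replicate activation of at least 60% and every replicate at or above 60%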;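 further: 0% = median plate neutral-control signal and 100% = twice that signal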
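Assay system: CHO ldlA[mSR-BI] cells, LDL receptor-null, SR-BI overexpressing; medium: Ham's F12 with 0.5% BSA, HEPES 25 mM, pH 7.4; also added: DiI-HDL 10 µg/mL; timing: 3 h uptake period with compound, 37 °C; signal: DiI fluorescence, bottom read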
CDK5 inh: inhibitors of human CDK5/p35 kinase, primary screen, biochemical, single concentration. Recombinant CDK5/p35, ADP-Glo luminescence, 60 min. Cyclin-dependent kinase 5 (Homo sapiens) + Cyclin-dependent kinase 5 activator 1 (Homo …. actives 0.01% (n = 330,000). inhibition, % at 10 µM;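 active means highest replicate inhibition of at least 50% and at least 75% of replicates reaching 50%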;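 further: plate controls were DMSO neutral control for no effect and GW8510 at 10 µM for full effect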
Target sequence (Q00535 whole entry, looked up): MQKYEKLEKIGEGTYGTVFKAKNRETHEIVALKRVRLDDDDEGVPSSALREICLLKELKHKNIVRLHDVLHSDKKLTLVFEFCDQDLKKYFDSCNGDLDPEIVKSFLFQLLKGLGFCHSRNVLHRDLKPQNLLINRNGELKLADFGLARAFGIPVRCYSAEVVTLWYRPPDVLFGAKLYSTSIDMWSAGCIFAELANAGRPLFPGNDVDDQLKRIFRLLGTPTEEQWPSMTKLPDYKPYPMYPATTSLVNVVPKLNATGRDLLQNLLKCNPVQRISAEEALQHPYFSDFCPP
Target sequence (Q15078 whole entry, looked up): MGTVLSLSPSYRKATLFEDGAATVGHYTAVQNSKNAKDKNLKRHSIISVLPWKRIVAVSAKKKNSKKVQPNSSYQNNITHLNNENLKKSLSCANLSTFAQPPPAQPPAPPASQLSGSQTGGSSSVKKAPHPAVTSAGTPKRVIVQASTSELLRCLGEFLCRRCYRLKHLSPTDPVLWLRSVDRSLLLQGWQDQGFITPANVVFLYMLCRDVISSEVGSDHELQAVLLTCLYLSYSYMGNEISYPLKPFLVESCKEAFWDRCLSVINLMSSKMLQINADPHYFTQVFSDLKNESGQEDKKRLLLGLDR
SR-BI DiI inh: inhibitors of SR-BI mediated HDL lipid uptake, primary screen, ldlA[mSR-BI] cells, fluorescence, single point; Scavenger receptor class B member 1 (Mus musculus), Q61009; actives 0.96% (n = 320,000); inhibition, % at 12.5 µM; ldlA[mSR-BI] CHO cells, DiI-HDL uptake fluorescence, 3 h;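 active means mean replicate inhibition of at least 70% and a set share of replicates each scoring 70 or more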;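 further: 0% = median of neutral control wells and 100% = median of positive control wells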
dFosB act-1: activators of delta FosB homodimer, primary screen, biochemical, fluorescence polarization, TAMRA-CDK5 oligo, single point; purified delta FosB; percent of positive-control signal above neutral wells; activation, % at 25 µM; actives 0.99% (n = 340,000); AID 493131, 2011;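 active means mean activation above about 17%, with every replicate also reaching it, limit read from the data, passing the limit was not always enough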
dFosB act-2: activators of mouse delta FosB DNA binding, confirmation, biochemical, fluorescence polarization, TAMRA-CDK5 oligo, cherry-picked samples; AID 588690, 2011; activation, % at 24.9 µM; purified delta FosB; normalised: neutral wells 0, positive control 100; 2,400 tested, under 10 active; shares compounds with dFosB act-1;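 active means highest replicate activation at or above 34% and every replicate reaching that threshold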;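 further: higher polarization means more probe DNA bound by delta FosB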
* hit, by the source's call; / = not tested or not shown. In the library only some 2% were active in any assay of this set; here they are far more common.

SMILES | SR-BI uptake up | CDK5 inh | SR-BI DiI inh | dFosB act-1 | dFosB act-2
O=C(NCCc1c[nH]c2ccccc12)C(=O)Nc1cc2c3c(c1)CC(=O)N3CCC2 | -22.8 | -0.6 | 22.8 | -8.9 | /
COc1c(/C=N/NC(=O)[C@H]2C[C@@H]2c2ccccc2)c(CCN(C)C(C)=O)cc2c1OCO2 | / | -0.6 | / | -7.2 | /
O=C(N/N=C/c1ccccc1Br)c1ccc(CSc2cccc3cccnc23)cc1 | -60.2 | 1.1 | 60.2 | 27.8* | 5.6
COc1ccc2sc(-c3ccc(SC)cc3)c(C#CC(C)(C)O)c2c1 | -64.3 | -4.9 | 64.3 | 6.4 | /
O=C(NNC(=O)C1CCN(C(=O)Nc2ccccc2)CC1)c1ccc(F)cc1 | -0.5 | -1.0 | 0.5 | -6.0 | /
COc1ccc2cc(-c3cc(C(=O)OCC(=O)NC4CCS(=O)(=O)C4)c4ccccc4n3)ccc2c1 (stereo not drawn) | -8.9 | 0.3 | 8.9 | 11.7 | /
Cc1cc(=O)oc2cc(NC(=O)CCOc3ccccc3)ccc12 | / | -3.3 | / | 20.9* | 1.6
Cc1ccccc1Cn1c(=O)n(CCC(=O)NCc2ccc3c(c2)OCO3)c(=O)c2ccccc21 | 4.7 | / | -4.7 | 59.7* | -1.0
COc1cc(C(=O)N/N=C/c2ccc(OC(=O)c3ccccc3Cl)c(OC)c2)ccc1O | -67.0 | -1.2 | 67.0 | 24.6* | 2.0
CCC(=O)c1cn([C@@H](CCC(OC)OC)CC(=O)OC(C)(C)C)cc1CC | 2.4 | 0.0 | -2.4 | -12.5 | /
CC(C)C(=O)Nc1ccccc1-c1nc2ccccc2[nH]c1=O | 18.0 | 0.4 | -18.0 | 3.7 | /
CCCNC(=O)C1(CC2CC(c3ccccc3)=NO2)CCN(C(=O)c2cc(OCC)c(OCC)c(OCC)c2)CC1 (stereo not drawn) | -66.6 | -4.2 | 66.6 | -9.4 | /
CCc1ccc(NC(=O)c2c(C(=O)Nc3ccccc3)sc3nc(C)cc(=O)n23)cc1 | -41.9 | -2.0 | 41.9 | 35.0* | -0.6
Cc1ccc(N(C)S(=O)(=O)c2cccc(C(=O)Nc3ccc(N4CCOCC4)cc3)c2)cc1 | -59.2 | -0.6 | 59.2 | -11.3 | /
O=C(CN(C(=O)Cn1nnc(-c2ccc(F)cc2)n1)c1cccc(F)c1)NC1CCCC1 | -41.0 | 0.4 | 41.0 | -9.7 | /
C=CCN(C(=O)COc1ccccc1)c1nnc(-c2ccncc2)s1 | -15.8 | 0.2 | 15.8 | 22.4* | 1.3
COc1cc(/C=N/NC(=O)c2cccnc2)ccc1OC(=O)c1ccc2c(c1)OCO2 | 0.2 | 0.9 | -0.2 | 1.1 | /
Cc1cccc(NC(=O)CSc2nnc([C@H](C)NC(=O)OC(C)(C)C)o2)c1C | -38.6 | -2.2 | 38.6 | -8.7 | /
Cc1cc(C)c(S(=O)(=O)N2CCN(C(=O)c3cc4ccccc4o3)CC2)c(C)c1 | 11.8 | -0.1 | -11.8 | -1.3 | /
CCCCCCCCNCCS(=O)(=O)NCc1ccc(OC)cc1 | 2.6 | 1.0 | -2.6 | -7.0 | /
O=C(/C=C/c1ccccc1)Nc1nc(-c2ccncc2)cs1 | -57.8 | -1.1 | 57.8 | 16.7* | -8.9
Cn1cnc([N+](=O)[O-])c1S(=O)(=O)Oc1ccc(Cl)cc1 | 6.3 | 1.6 | -6.3 | 0.7 | /
Nc1nonc1-n1nnc(C(=O)N/N=C/c2ccc3c(c2)OCO3)c1-c1ccccc1 | -50.2 | 2.2 | 50.2 | 18.0* | 1.2
O=C(NCc1csc2ccc(Cl)cc12)Nc1cccc2ccccc12 | 4.8 | 0.0 | -4.8 | 44.4* | 1.5
COc1ccc(-c2cc(C(F)F)n3ncc(C(=O)Nc4cccc(S(=O)(=O)N5CCOCC5)c4)c3n2)cc1 | -31.4 | 2.5 | 31.4 | 33.3* | 1.7
COc1ccc(/C=C/C(=O)OCC(=O)Nc2c(C)cccc2C)cc1 | 15.2 | 1.5 | -15.2 | 25.5* | -14.5
COc1ccc(/C=C/C(=O)NC(=S)Nc2ccccn2)cc1 | 29.7 | -1.6 | -29.7 | 17.0* | -0.3

Assay outcomes as filed in PubChem.
